Rows were chosen to be rich in hits. Some 1.4% of all compounds tested hit in one or more screens of this group.
HKDC1 inhibitor: blocks human hexokinase HKDC1 activity; inhibition, % at 20 µM; AID 493160; recombinant HKDC1, G6PDH/diaphorase resazurin coupled fluorescence; actives 0.16% (n = 340,000); Q2TB90;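 active = inhibition above about 35% when tested at 20 µM, limit read from the data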
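test system = in-house recombinant HK5 (HKDC1) enzyme | amount = HKDC1 at 5 µg/mL | control set = DMSO-enzyme wells negative, buffer-substituted wells positive | compound = one dose of 20 µM, 1% DMSO | schedule = reaction time 90 min, room temperature, protected from light | technique = resorufin fluorescence at 613 nm | reagent = glucose with 1 mM ATP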
Apaf-1 inh: inhibitors of human Apaf-1 apoptosome; inhibition, % at 20 µM; O14727; actives 0.71% (n = 330,000); AID 489030; reconstituted apoptosome caspase-3 activity, DEVD-Rh110 fluorescence; active = inhibition of at least 40% at 20 µM
Target sequence (O14727 whole entry, looked up): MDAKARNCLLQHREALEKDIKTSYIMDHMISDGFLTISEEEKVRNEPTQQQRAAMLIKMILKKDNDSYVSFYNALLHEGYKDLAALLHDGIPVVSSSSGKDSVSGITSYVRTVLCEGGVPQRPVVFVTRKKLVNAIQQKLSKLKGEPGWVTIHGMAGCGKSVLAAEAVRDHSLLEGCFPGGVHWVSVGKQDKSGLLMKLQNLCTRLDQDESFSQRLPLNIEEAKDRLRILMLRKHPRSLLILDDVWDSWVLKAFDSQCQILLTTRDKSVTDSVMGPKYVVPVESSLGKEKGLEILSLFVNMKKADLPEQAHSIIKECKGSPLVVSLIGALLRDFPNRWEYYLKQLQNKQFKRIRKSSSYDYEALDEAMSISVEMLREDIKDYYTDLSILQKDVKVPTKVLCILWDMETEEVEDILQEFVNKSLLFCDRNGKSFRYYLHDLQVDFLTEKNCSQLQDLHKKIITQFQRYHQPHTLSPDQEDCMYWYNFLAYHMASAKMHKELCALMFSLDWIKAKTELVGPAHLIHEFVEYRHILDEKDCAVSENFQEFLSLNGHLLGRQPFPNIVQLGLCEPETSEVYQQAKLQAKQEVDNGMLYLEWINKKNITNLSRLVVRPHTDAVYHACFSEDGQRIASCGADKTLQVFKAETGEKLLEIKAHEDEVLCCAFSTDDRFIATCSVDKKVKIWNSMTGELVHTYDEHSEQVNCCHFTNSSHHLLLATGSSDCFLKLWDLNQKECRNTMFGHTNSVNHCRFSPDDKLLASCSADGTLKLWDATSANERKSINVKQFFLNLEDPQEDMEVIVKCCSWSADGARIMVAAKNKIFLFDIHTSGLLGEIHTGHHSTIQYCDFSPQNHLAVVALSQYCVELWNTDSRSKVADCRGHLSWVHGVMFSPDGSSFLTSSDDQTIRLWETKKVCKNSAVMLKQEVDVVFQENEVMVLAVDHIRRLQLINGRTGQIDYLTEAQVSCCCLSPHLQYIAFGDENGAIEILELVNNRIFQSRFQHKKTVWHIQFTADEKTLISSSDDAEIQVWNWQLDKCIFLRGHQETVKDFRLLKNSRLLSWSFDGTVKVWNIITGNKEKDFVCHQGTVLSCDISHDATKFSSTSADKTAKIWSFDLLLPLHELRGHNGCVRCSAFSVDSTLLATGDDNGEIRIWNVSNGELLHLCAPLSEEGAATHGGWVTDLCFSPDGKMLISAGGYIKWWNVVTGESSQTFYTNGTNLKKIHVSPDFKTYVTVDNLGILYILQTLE
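Material: cell-free apoptosome with Apaf-1, procaspase-3 and caspase-9; Buffer or medium: Hepes pH 7.5 with detergent and BSA; Reagent: cytochrome c trigger plus (Z-DEVD)2-Rh110 caspase-3 substrate; Times: compound with Apaf-1, dATP, procaspase-3 30 min, then 50 min reaction, room temperature; Technique: Rh110 fluorescence intensity.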
GSTO1 inh: counter-screen for RBBP9 inhibitors: inhibitors of human GSTO1; P78417; recombinant GSTO1, activity-based probe fluorescence polarization; inhibition, % at 5.96 µM; actives 1.1% (n = 300,000);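 active = inhibition above the campaign mean inhibition plus 3 SD, cut at about 35% in these data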
SUMO HTRF inh: blocks human SUMOylation mediated by UBC9. AID 2006. actives 0.36% (n = 290,000). P63279. inhibition, % at 35 µM. HTRF SUMOylation assay, SAE1/SAE2 + UBC9, in vitro; in the data active = inhibition above about 50%, passing the limit was not always enough
DTT redox prof: compounds producing H2O2 with reducing agent – biochemical, NIH compound library profiling, artefact control for MLSCN library redox annotation, primary screen | DTT-dependent redox cycling H2O2, phenol red/HRP absorbance; 100% = 100 µM peroxide control, 0% = buffer | activation, % at 10 µM | actives 0.03% (n = 200,000) | AID 878;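 active = activation of at least 50% relative to the plate's high and low controls in the primary single-dose screen; inactive = activation below 50%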;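 note: compound incubated with DTT at 0.8 mM final as the reducing agent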
Apaf-1 inh conf: Apaf-1 inhibition, single-dose confirmed; actives 25% (n = 1,800); reconstituted apoptosome, caspase-3 DEVD-Rh110 fluorescence; shares compounds with Apaf-1 inh; inhibition, % at 20 µM;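 active = mean inhibition of at least 40% at 20 µM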
Rh110 quench: Rh110 signal interference in Apaf-1 inhibitor counter-screen. activation (fluorescence interference), % at 20 µM. Rh110 fluorescence interference, quenched caspase reaction. 1,800 tested, under 10 active. shares compounds with Apaf-1 inh. AID 504615;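 active = signal rise of 40% or more at 20 µM, treated as a fluorescence artifact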
Apaf1 inh interf: Apaf-1 inhibitor counter-screen fluorescence artifact | shares compounds with Apaf-1 inh | fluorescence interference counterscreen, Apaf-1 assay format | IC50, µM | 460 tested, under 10 active; call rule not given here
Of the large screens only hits and unclear results are named; the others gave an inactive call (follow-up assays come after a bar, where shown).

COc1cc([N+](=O)[O-])cc(/C=N/NC(=O)C(C)Nc2cccc3ccccc23)c1O (configuration not stated)	Apaf-1 inh 93 | Apaf-1 inh conf inactive | Rh110 quench inactive
Cc1[nH]c2ccccc2c1C(C#N)(C#N)C1C(=O)c2ccccc2C1=O	HKDC1 inhibitor 57, Apaf-1 inh 73, GSTO1 inh 73 (no result: DTT redox prof) | Apaf-1 inh conf 45 | Rh110 quench inactive | Apaf1 inh interf inactive
N=c1n(CC(=O)c2ccc(Br)s2)c2ccccc2n1Cc1ccccc1	Apaf-1 inh 42 (no result: DTT redox prof) | Apaf-1 inh conf inactive | Rh110 quench inactive
CCOc1ccc(N=Nc2c(=O)[nH]n3c(C)cc(C)nc23)cc1	none
CN(Cc1ccco1)C(=O)CSc1nn2c(=O)c(C(C)(C)C)nnc2s1	none (no result: GSTO1 inh, SUMO HTRF inh, DTT redox prof)
CCOC(=O)C1CCN(C(=O)c2ccc3c(c2)NC(=O)/C(=C\c2cccc(C)c2)S3)CC1	Apaf-1 inh 40 (no result: DTT redox prof) | Apaf-1 inh conf inactive | Rh110 quench inactive
COc1c(/C=N/NC(=O)c2ccncc2)c(CCN(C)C(C)=O)cc2c1OCO2	none (no result: DTT redox prof)
O=S(=O)(c1cccs1)N1CN(Cc2ccc(Cl)cc2)c2nc3ccccc3nc21	none
O=C1C(=C(O)c2ccccc2)C(=O)c2ccccc21	Apaf-1 inh 41 | Apaf-1 inh conf inactive | Rh110 quench inactive
Nc1ccc2ncccc2c1	Apaf-1 inh 86 | Apaf-1 inh conf inactive | Rh110 quench inactive
CCN(C(=O)C(C)N1C(=O)/C(=C/c2ccco2)SC1=S)C1CCS(=O)(=O)C1 (configuration not stated)	none (no result: DTT redox prof)
N#CCOC(=O)C1CSC2(c3ccc(Br)cc3)CCC(=O)N12 (configuration not stated)	none
Cc1cccc(/C=N/NC(=O)C(C)Nc2cccc3ccccc23)n1 (configuration not stated)	Apaf-1 inh 91 | Apaf-1 inh conf inactive | Rh110 quench inactive
Cc1ccc(S(=O)(=O)c2cc(OC(=O)c3ccco3)ccc2OC(=O)c2ccco2)cc1	none
Clc1cnc(Nc2cccnc2)c(Cl)c1	none (no result: DTT redox prof)
Cc1ccc(S(=O)(=O)N2CCC[C@H]2C(=O)OCc2nc3ccccc3s2)cc1	none (no result: Apaf-1 inh, GSTO1 inh, SUMO HTRF inh, DTT redox prof)
CC(C)(C)C1CCC(CN2C(Nc3ccccc3)=NC[C@@H]2Cc2ccccc2)CC1 (some centres not stated)	Apaf-1 inh 75 (no result: GSTO1 inh, SUMO HTRF inh, DTT redox prof) | Apaf-1 inh conf inactive | Rh110 quench inactive
COc1ccc2nc(C)cc(N/N=C/c3ccc(F)cc3)c2c1	Apaf-1 inh 50 (no result: DTT redox prof) | Apaf-1 inh conf inactive | Rh110 quench inactive
Cc1ccsc1/C=C1/C(=O)NN(c2ccccc2)C1=O	none
COc1ccc(C(=O)NCC2CCCCC2)cc1S(=O)(=O)N1CCOCC1	none (no result: GSTO1 inh, SUMO HTRF inh, DTT redox prof)
Cc1noc(C)c1COc1ccc(C(=O)Nc2nnc(CC(C)C)s2)cc1	none (no result: GSTO1 inh, SUMO HTRF inh, DTT redox prof)
COc1ccc(N=C2C(=Nc3ccc(OC)cc3)N(c3ccc(OC)cc3)C(=S)N2c2ccccc2)cc1	Apaf-1 inh 75 | Apaf-1 inh conf inactive | Rh110 quench inactive
CC1=NN(c2ccccc2)C(=O)/C1=C/N(C)C	none (no result: DTT redox prof)
COc1ccc(N(/N=C2\Sc3ccccc3C2=O)C(C)=O)cc1	none (no result: Apaf-1 inh, GSTO1 inh)
CN1c2cccc3cccc(c23)N(C)C1(C)C	Apaf-1 inh 46 | Apaf-1 inh conf inactive | Rh110 quench inactive
O=S(=O)(Nc1ccccc1Cl)c1ccc(F)cc1	none
CN1CCN(S(=O)(=O)c2ccc(SCCOc3ccc(Cl)cc3)nc2)CC1	Apaf-1 inh 51 (no result: GSTO1 inh, SUMO HTRF inh, DTT redox prof) | Apaf-1 inh conf inactive | Rh110 quench inactive
CC(=O)c1sc(-c2ccc(F)cc2)cc1NS(=O)(=O)c1ccccc1	none (no result: DTT redox prof)
N#Cc1c(NCCO)nc(NCc2ccccc2)c2c1CCN(Cc1ccccc1)C2	Apaf-1 inh 60 | Apaf-1 inh conf inactive | Rh110 quench inactive
O=C(C1CCCN(S(=O)(=O)c2cnc[nH]2)C1)N1CCN(Cc2ccccc2)CC1 (configuration not stated)	Apaf-1 inh 40 | Apaf-1 inh conf inactive | Rh110 quench 43

Bioassay records from PubChem.
